Test results published in ChEMBL document CHEMBL1221267, “Synthesis, in vitro and in vivo evaluation of 3-arylisoquinolinamines as potent antitumor agents” (Bioorg Med Chem Lett, 2010).

Experiments:
[1] = system: MDA-MB-231; assay: Antitumor activity against human MDA-MB-231 by sulforhodamine B assay; format: functional, cell-based
Outline: (§1)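 Human tumour lines from ATCC; growth inhibition by sulforhodamine B staining, absorbance read at 530 nm; IC50 taken as the drug concentration inhibiting cell growth by 50%, calculated by curve fitting.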

[2] = system: HCT-116; assay: Antitumor activity against human HCT116 by sulforhodamine B assay; format: functional, cell-based; outline: as §1
[3] = system: CAKI-1; assay: Antitumor activity against human Caki1 by sulforhodamine B assay; format: functional, cell-based; outline: as §1
[4] = system: PC-3; assay: Antitumor activity against human PC3 by sulforhodamine B assay; format: functional, cell-based; outline: as §1
[5] = system: SK-MEL-28; assay: Antitumor activity against human SK-MEL-28 by sulforhodamine B assay; format: functional, cell-based; outline: as §1
[6] = system: OVCAR-3; assay: Antitumor activity against human OVCAR-3 by sulforhodamine B assay; format: functional, cell-based; outline: as §1
[7] = system: PANC-1; assay: Antitumor activity against human PANC1 by sulforhodamine B assay; format: functional, cell-based; outline: as §1
[8] = system: SNB-19; assay: Antitumor activity against human SNB19 by sulforhodamine B assay; format: functional, cell-based; outline: as §1
[9] = system: HCT-15; assay: Cell cycle arrest in human HCT15 cells assessed as accumulation at sub-G1 phase at 10 nM after 48 hrs using propidium iodide staining by flow cytometry; format: functional
Outline: (§2)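 HCT-15 cells plated at about 10^6 per 100-mm dish, grown 24 h, then given fresh medium with compound. Harvested by trypsinization at 24 h and 48 h, fixed in 70% ethanol, stained with 0.2% NP-40, RNase A (30 µg/ml) and propidium iodide (50 µg/ml) in phosphate–citrate buffer pH 7.2. DNA content by flow cytometry, at least 20,000 cells per analysis.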

[10] = system: HCT-15; assay: Cell cycle arrest in human HCT15 cells assessed as accumulation at S phase at 10 nM after 48 hrs using propidium iodide staining by flow cytometry; format: functional; outline: as §2
[11] = system: HCT-15; assay: Cell cycle arrest in human HCT15 cells assessed as accumulation at G0/G1 phase at 10 nM after 48 hrs using propidium iodide staining by flow cytometry; format: functional; outline: as §2
[12] = system: HCT-15; assay: Cell cycle arrest in human HCT15 cells assessed as accumulation at G2/M phase at 1 nM after 48 hrs using propidium iodide staining by flow cytometry; format: functional; outline: as §2
[13] = system: HCT-116; assay: Resistant index, ratio of IC50 for paclitacel-resistant human HCT15 cells to IC50 for human HCT116 cells; format: functional
Outline: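 Index computed as IC50 in HCT-15 divided by IC50 in HCT 116, both from sulforhodamine B growth inhibition with absorbance at 530 nm.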

[14] = system: HCT-15; assay: Cell cycle arrest in human HCT15 cells assessed as accumulation at S phase at 10 nM after 24 hrs using propidium iodide staining by flow cytometry; format: functional; outline: as §2
[15] = system: HCT-15; assay: Antitumor activity against paclitaxel-resistant human HCT15 cells xenografted in BALB/c mouse assessed as tumor growth inhibition at 10 mg/kg, ip qd thrice a week from day 10 to day 29; format: functional; details: HCT-15, ip, route intraperitoneal
Outline: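 Female athymic BALB/c nu/nu mice, six weeks old, received 1 × 10^6 paclitaxel-resistant HCT-15 cells in 0.2 ml RPMI subcutaneously in the right flank. Once tumors were in range, mice were assigned to groups. Dosing was 10 mg/kg/day ip in 5% Cremophor plus 5% ethanol in PBS, three times weekly, days 10–29. Tumor diameters were measured by caliper every 3–5 days. Body weight was monitored.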

[16] = system: HCT-15; assay: Cell cycle arrest in human HCT15 cells assessed as accumulation at G2/M phase at 1 nM after 24 hrs using propidium iodide staining by flow cytometry; format: functional; outline: as §2
[17] = system: HCT-15; assay: Cell cycle arrest in human HCT15 cells assessed as accumulation at sub-G1 phase at 1 nM after 48 hrs using propidium iodide staining by flow cytometry; format: functional; outline: as §2
[18] = system: HCT-15; assay: Cell cycle arrest in human HCT15 cells assessed as accumulation at G2/M phase at 10 nM after 24 hrs using propidium iodide staining by flow cytometry; format: functional; outline: as §2
[19] = system: Mus musculus; assay: Toxicity in BALB/c mouse assessed as change in body weight at 10 mg/kg, ip qd thrice a week from day 10 to day 29; format: organism-based; parameters: dose 10 mg/kg, route intraperitoneal; details: in vivo
Outline: (§3)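 Female athymic BALB/c nu/nu mice, six weeks old, carrying subcutaneous right-flank HCT-15 xenografts (1×10^6 cells in 0.2 ml RPMI). Dosed 10 mg/kg/day ip three times weekly, days 10–29, in 5% Cremophor/5% ethanol in PBS; vehicle-only controls. Body weight monitored alongside caliper tumour measurements every 3–5 days.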

[20] = system: HCT-15; assay: Cell cycle arrest in human HCT15 cells assessed as accumulation at sub-G1 phase at 10 nM after 24 hrs using propidium iodide staining by flow cytometry; format: functional; outline: as §2
[21] = system: HCT-15; assay: Cell cycle arrest in human HCT15 cells assessed as accumulation at S phase at 1 nM after 24 hrs using propidium iodide staining by flow cytometry; format: functional; outline: as §2
[22] = system: Mus musculus; assay: Toxicity in BALB/c mouse at 10 mg/kg, ip qd thrice a week from day 10 to day 29; format: organism-based; parameters: dose 10 mg/kg, route intraperitoneal; details: in vivo; outline: as §3
[23] = system: HCT-15; assay: Cell cycle arrest in human HCT15 cells assessed as accumulation at G0/G1 phase at 1 nM after 48 hrs using propidium iodide staining by flow cytometry; format: functional; outline: as §2
[24] = system: HCT-15; assay: Cell cycle arrest in human HCT15 cells assessed as accumulation at G2/M phase at 10 nM after 48 hrs using propidium iodide staining by flow cytometry; format: functional; outline: as §2
[25] = system: HCT-15; assay: Cell cycle arrest in human HCT15 cells assessed as accumulation at G0/G1 phase at 10 nM after 24 hrs using propidium iodide staining by flow cytometry; format: functional; outline: as §2
[26] = system: HCT-15; assay: Antitumor activity against human paclitaxel-resistant HCT15 by sulforhodamine B assay; format: functional, cell-based; outline: as §1
[27] = system: HCT-15; assay: Cell cycle arrest in human HCT15 cells assessed as accumulation at G0/G1 phase at 1 nM after 24 hrs using propidium iodide staining by flow cytometry; format: functional; outline: as §2
[28] = system: HCT-15; assay: Cell cycle arrest in human HCT15 cells assessed as accumulation at sub-G1 phase at 1 nM after 24 hrs using propidium iodide staining by flow cytometry; format: functional; outline: as §2

| Compound | IC50 [1] [nM] | IC50 [2] [nM] | IC50 [3] [nM] | IC50 [4] [nM] | IC50 [5] [nM] | IC50 [6] [nM] | IC50 [7] [nM] | IC50 [8] [nM] | other results |
| --- | --- | --- | --- | --- | --- | --- | --- | --- | --- |
| COc1cccc(-c2cc3ccc(N(C)C)cc3c(N)n2)c1.Cl | 21 | 17 | 22 | 19 | 32 | 14 | 19 | 32 | Activity [9]: 24.76%; Activity [10]: 18.59%; Activity [11]: 68.67%; Activity [12]: 17.2%; Ratio IC50 [13]: 0.88; Activity [14]: 21.28%; inhibition in vivo at 10 mg/kg [15]: 69.2%; Activity [16]: 20.2%; Activity [17]: 3.78%; Activity [18]: 16.21%; Activity [19]: Non-toxic; Activity [20]: 19.6%; Activity [21]: 29.02%; Activity [22]: Non-toxic; Activity [23]: 59.52%; Activity [24]: 12.74%; Activity [25]: 62.51%; IC50 [26]: 15 nM; Activity [27]: 50.78%; Activity [28]: 0.9% |
| COc1cccc(-c2cc3cc(N(C)C)ccc3c(N)n2)c1 | 59 | 64 | 68 | 190 | 110 | 71 | 110 | 94 |  |
| Cc1cccc(-c2cc3ccc(C)cc3c(N)n2)c1 | 210 | 280 | 440 | 710 | 500 | 290 | 690 | 530 |  |
| COc1ccc(-c2cc3ccc(N(C)C)cc3c(N)n2)cc1OC | 150 | 180 | 170 | 230 | 330 | 140 | 190 | 250 |  |
| CC(=O)O[C@H]1C(=O)[C@@]2(C)[C@H]([C@H](OC(=O)c3ccccc3)[C@]3(O)C[C@H](OC(=O)[C@H](O)[C@@H](NC(=O)c4ccccc4)c4ccccc4)C(C)=C1C3(C)C)[C@]1(OC(C)=O)CO[C@@H]1C[C@@H]2O [PACLITAXEL] |  |  |  |  |  |  |  |  | Ratio IC50 [13]: 70; inhibition in vivo at 10 mg/kg [15]: 48.8% |
| Cc1cccc(-c2cc3ccc(N(C)C)cc3c(N)n2)c1.Cl | 21 | 23 | 23 | 24 | 32 | 16 | 18 | 28 | Ratio IC50 [13]: 0.91; IC50 [26]: 21 nM |
| COc1cc(OC)cc(-c2cc3ccc(N(C)C)cc3c(N)n2)c1 | 27 | 29 | 38 | 48 | 45 | 25 | 26 | 57 |  |
| COc1cc2cc(-c3cccc(C)c3)nc(N)c2cc1OC | 790 | 2320 | 1780 | 2500 | 1120 | 580 | 2270 | 1560 |  |

More lines, in order of falling IC50 [1], values ahead:

| IC50 [1] [nM] | IC50 [2] [nM] | IC50 [3] [nM] | IC50 [4] [nM] | IC50 [5] [nM] | IC50 [6] [nM] | IC50 [7] [nM] | IC50 [8] [nM] | Compound | other results |
| --- | --- | --- | --- | --- | --- | --- | --- | --- | --- |
| 930 | 1360 | 750 | 2980 | 1800 | 790 | 2270 | 2230 | COc1ccc(-c2cc3cc(C)ccc3c(N)n2)cc1 |  |
| 720 | 1220 | 590 | 2760 | 1620 | 910 | 2140 | 2200 | Cc1ccc2cc(-c3ccccc3F)nc(N)c2c1 |  |
| 550 | 700 | 460 | 1840 | 1070 | 570 | 1590 | 1510 | Cc1ccc2c(N)nc(-c3ccccc3F)cc2c1 |  |
| 440 | 670 | 350 | > 3000 | 800 | 490 | 930 | 1130 | COc1ccccc1-c1cc2cc(C)ccc2c(N)n1 |  |
| 320 | 470 | 220 | 1010 | 670 | 510 | 680 | 780 | COc1ccccc1-c1cc2ccc(C)cc2c(N)n1 |  |
| 250 | 790 | 530 | 680 | 630 | 160 | 540 | 420 | COc1cc2cc(-c3c(C)cccc3C)nc(N)c2cc1OC |  |
| 180 | 240 | 160 | 430 | 410 | 180 | 380 | 470 | COc1cc(OC)cc(-c2cc3cc(C)ccc3c(N)n2)c1 |  |
| 150 | 190 | 120 | 240 | 350 | 150 | 240 | 260 | Cc1ccc2c(N)nc(-c3ccccc3C)cc2c1 |  |
| 150 | 180 | 130 | 250 | 420 | 230 | 370 | 380 | Cc1ccc2cc(-c3ccc4c(c3)OCO4)nc(N)c2c1 |  |
| 140 | 190 | 130 | 250 | 340 | 180 | 310 | 290 | COc1cccc(-c2cc3cc(C)ccc3c(N)n2)c1 |  |
| 51 | 74 | 48 | 120 | 120 | 75 | 79 | 120 | Cc1ccc2cc(-c3c(C)cccc3C)nc(N)c2c1 |  |
| 30 | 42 | 47 | 70 | 51 | 42 | 58 | 52 | COc1ccc(C)c(-c2cc3ccc(C)cc3c(N)n2)c1 |  |
